Screens: PubChem BioAssay, several laboratories
The list is not random: actives were taken first. Their share in the collection is about 4%.
DAGLB inh – DAGLB lipase inhibitors, primary screen, biochemical, fluorescence, HTS. Diacylglycerol lipase-beta (Homo sapiens), Q8NCG7. HEK293T DAGLB membrane lysate, EnzChek fluorogenic substrate. inhibition, % at 5.17 µM. 340,000 compounds, 0.059% hits; in the data active means inhibition above about 34%
MPTP inh – mitochondrial permeability transition pore inhibitors, primary screen, biochemical, isolated mouse mitochondria, absorbance. 360,000 compounds, 1.4% hits. Ca2+ swelling absorbance, 30 min. AID 602449, 2012. inhibition, % at 10 µM;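 active means inhibition of 50% or more, scaled per plate between neutral and stimulator controls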
TAAR1 antag – human TAAR1 antagonists, primary screen, Fluo-8 calcium fluorescence, CHO RD-HGA16 cells | inhibition, % at 3 µM | Trace amine-associated receptor 1 (Homo sapiens), Q96RJ0 | antagonist | 360,000 compounds, 1.5% hits | AID 624466, 2012;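 active means inhibition above a per-plate cutoff, the mean inhibition of test compounds on that plate plus 3 SD, cut at about 49% in these data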
Target sequence (Q96RJ0 whole entry, looked up): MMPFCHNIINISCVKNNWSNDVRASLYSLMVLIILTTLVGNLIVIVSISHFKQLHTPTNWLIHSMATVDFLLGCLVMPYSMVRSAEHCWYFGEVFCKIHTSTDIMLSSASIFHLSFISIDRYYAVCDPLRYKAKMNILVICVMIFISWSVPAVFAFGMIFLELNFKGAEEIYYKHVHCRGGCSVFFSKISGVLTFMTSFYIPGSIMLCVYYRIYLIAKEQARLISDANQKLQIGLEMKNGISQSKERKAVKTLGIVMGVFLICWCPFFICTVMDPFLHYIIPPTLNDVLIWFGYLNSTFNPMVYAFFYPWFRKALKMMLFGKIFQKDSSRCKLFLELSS
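Test system – hTAAR1-expressing CHO RD-HGA16 cells, Gα16-coupled · Reagent – β-PEA at EC80 concentration, post-compound challenge · Compound dosing – 3 µM, single point · Timing – 140 s kinetic read after compound, 140 s after agonist · Detection – Fluo-8 intracellular calcium dye fluorescence, real-time kinetic reads · Control set – DMSO and EC80 PEA controls · Repeats – n of 1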
TAAR1 ag – human TAAR1 agonists, primary screen, Fluo-8 calcium fluorescence, CHO RD-HGA16 cells. Trace amine-associated receptor 1 (Homo sapiens), Q96RJ0. vehicle wells 0%, saturating PEA agonist 100%. activation, % at 3 µM. 360,000 compounds, 0.99% hits;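 active means activation above the mean activation of all test compounds in the run plus 3 SD, cut at about 38% in these data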
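Signal – calcium-sensitive Fluo-8 signal, excitation 470-495, emission 515-575 nm · System – RD-HGA16 (CHO) cells co-expressing Gα16 and hTAAR1 · Incubation – 17-24 h seeding, 75 min 37 °C dye, 30 min RT · Compound dosing – 3 µM single concentration · Repeats – no replicates (n 1)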
GPR7 antag – GPR7 receptor antagonists, primary screen, cell-based, fluorescence, single concentration; Neuropeptides B/W receptor type 1 (Homo sapiens), P48145; GPR7-expressing cells, fluorescence antagonist assay; inhibition, % at 4.4 µM; 290,000 compounds, 1.1% hits; AID 1861, 2009; in the data active means inhibition above about 16%, passing the limit was not always enough;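 further: cells stimulated with the agonist NPW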
Target sequence (P48145 whole entry, looked up): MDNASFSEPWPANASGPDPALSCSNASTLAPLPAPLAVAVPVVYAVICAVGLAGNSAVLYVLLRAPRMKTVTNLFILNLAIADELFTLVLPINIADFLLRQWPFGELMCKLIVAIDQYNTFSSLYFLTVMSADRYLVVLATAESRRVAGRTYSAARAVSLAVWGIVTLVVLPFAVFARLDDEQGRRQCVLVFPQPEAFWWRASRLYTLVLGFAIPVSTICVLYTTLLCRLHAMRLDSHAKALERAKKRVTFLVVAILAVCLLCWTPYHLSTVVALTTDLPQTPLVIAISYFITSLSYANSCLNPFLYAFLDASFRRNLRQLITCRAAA
GPR7 antag conf – GPR7 receptor antagonists, confirmation, cell-based, fluorescence, single concentration; shares compounds with GPR7 antag; GPR7-expressing cells, calcium fluorescence antagonist mode; inhibition, % at 4.4 µM; 2,400 compounds, 52% hits; AID 1952, 2009; in the data active means inhibition above about 24%;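 further: stimulated with the GPR7 agonist NPW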
MCHR1 antag – MCHR1 antagonists in cells, counter-screen for GPR7 antagonist project, cell-based, fluorescence, human. shares compounds with GPR7 antag. MCHR1-expressing cells, fluorescence antagonist assay. inhibition, % at 4.4 µM. 2,400 compounds, 62% hits. AID 2148, 2009; in the data active means inhibition above about 22%
Of the large screens only hits and unclear results are named; the others gave an inactive call (follow-up assays come after a bar, where shown).

COc1ccc(CN(C)C(=O)c2cnc(C)cn2)c(OC)c1OC	none
O=C(O)CSc1nc2ccccc2[nH]1	GPR7 antag 26.6 | GPR7 antag conf inactive | MCHR1 antag inactive
CN(C)CCNc1nc2sc3c(c2c(=O)n1CCc1ccccc1)CCCCC3	TAAR1 ag 40, GPR7 antag 26 | GPR7 antag conf 43 | MCHR1 antag 57
Cc1nc(NCc2ccccn2)c2c3c(sc2n1)CCCC3	GPR7 antag 32 | GPR7 antag conf 25 | MCHR1 antag 22
O=C(c1cccc(C(F)(F)F)c1)C1CCCN(Cc2cccn2-c2ncccn2)C1 (centres undefined)	GPR7 antag 21 | GPR7 antag conf 34 | MCHR1 antag 35
COc1ccc(CCNC(=O)COc2cc(C)cc3oc(=O)cc(C)c23)cc1	GPR7 antag 26 | GPR7 antag conf inactive | MCHR1 antag inactive
Cc1ccccc1CC1(CO)CCCN(C(=O)c2cccc(Cl)c2)C1 (centres undefined)	none
CCCCn1c(N)c(N(CC(C)C)C(=O)c2ccc(COc3ccccc3)o2)c(=O)[nH]c1=O	GPR7 antag 26 | GPR7 antag conf 32 | MCHR1 antag inactive
Cc1cccc2cc(CN(Cc3ccco3)C(=O)Nc3cccc(C#N)c3)c(Cl)nc12	GPR7 antag 27 | GPR7 antag conf 39 | MCHR1 antag 61
CC(C)CS(=O)(=O)C1=NN2C(=N)/C(=C\c3ccc(OC(=O)c4ccco4)cc3)C(=O)N=C2S1	GPR7 antag 43.0 | GPR7 antag conf 42.2 | MCHR1 antag 34.3
CC(C)(C)OC(=O)NCCCC[C@H](NC(=O)c1nc[nH]c1C(=O)N1CCc2ccccc2C1)C(=O)OC(C)(C)C	none (no result: GPR7 antag)
CC1CCc2onc(C(=O)O)c2C1 (centres undefined)	GPR7 antag 24 | GPR7 antag conf inactive | MCHR1 antag inactive
O=C(Nc1ccc(F)cc1)Nc1cc(S(=O)(=O)N2CCOCC2)ccc1N1CCCC1	none
O=C(Cn1nc(-c2ccccc2)ccc1=O)Nc1ccc(-n2cnnn2)cc1	GPR7 antag 26.6 | GPR7 antag conf inactive | MCHR1 antag 41.3
CN(C)CCNC(=O)c1ccc(COc2ccc(Cl)cc2Cl)cc1	GPR7 antag 30.0 | GPR7 antag conf 40.1 | MCHR1 antag 51.6
Cc1onc(-c2cccc(Cl)c2Cl)c1C(=O)O/N=C(\N)c1ccc([N+](=O)[O-])o1	GPR7 antag 31 | GPR7 antag conf 45 | MCHR1 antag 55
CC(C)(C)N1C(=O)c2ccc(C(=O)O)cc2C1=O	none
CN(Cc1ccccc1)C(=O)c1ccccc1-c1ccccc1	GPR7 antag 69 | GPR7 antag conf inactive | MCHR1 antag inactive
NC(=O)Cn1c(=O)n(Cc2ccccc2)c(=O)c2cccnc21	none
CCSCCOC(=O)C1=C(C)N(C)C(=O)NC1c1cc(OC)ccc1OC (centres undefined)	GPR7 antag 23 | GPR7 antag conf inactive | MCHR1 antag inactive
CC1CN(C(=O)c2ccc(NS(=O)(=O)c3ccc(C(C)(C)C)cc3)cc2)CC(C)O1 (centres undefined)	GPR7 antag 33 | GPR7 antag conf 32 | MCHR1 antag 42
COc1ccc(C)c2sc(N(CCN(C)C)C(=O)/C=C/c3cccs3)nc12	GPR7 antag 29 | GPR7 antag conf 38 | MCHR1 antag 38
CC(=O)Nc1ccc(Nc2c3c4c(cccc4n(C)c2=O)C(=O)c2ccccc2-3)cc1	none
COc1ccc(CN(C)C(=O)c2ccc(NS(=O)(=O)c3ccc(F)cc3)cc2)c(OC)c1	GPR7 antag 22 | GPR7 antag conf inactive | MCHR1 antag inactive
COc1ccccc1CCn1cnc(Cc2cccc(F)c2)c1C(C)C	none (no result: DAGLB inh, GPR7 antag)
Clc1ccc(-c2c[n+](Cc3ccc(Cl)cc3Cl)c3n2CCCCC3)cc1	GPR7 antag 23 | GPR7 antag conf 26 | MCHR1 antag 27
O=C(c1ccco1)N1CCN(S(=O)(=O)c2ccc(S(=O)(=O)NC3CCCCC3)cc2)CC1	none (no result: GPR7 antag) | MCHR1 antag inactive
COCCNc1ncnc2c1cnn2Cc1ccc(Cl)cc1	none
COC(=O)[C@]12C[C@H](CC(=O)N3CCCC3)C(=O)N(CCC3=CCCCC3)C1=C[C@H](COCc1ccccc1)O[C@@H]2C	none (no result: DAGLB inh, MPTP inh, GPR7 antag)
O=S1(=O)N[C@@H](Cc2ccccc2)COc2cc(N3CCOCC3)ccc21	none (no result: DAGLB inh, MPTP inh, GPR7 antag)
O=C(c1nn(Cc2ccccc2)c(=O)c2ccccc12)N1CCN(c2ccccn2)CC1	GPR7 antag 30 | GPR7 antag conf 32 | MCHR1 antag 27
Cc1cccc2cc(CN(Cc3ccccc3)C(=S)NCCCN(C)C)c(=O)[nH]c12	GPR7 antag 52.6 | GPR7 antag conf 47.8 | MCHR1 antag 27.9
CCCSC(=O)N(CC)CC(=O)Nc1c(CC)cccc1CC	GPR7 antag 26.2 (no result: TAAR1 antag, TAAR1 ag) | GPR7 antag conf 26.4 | MCHR1 antag 22.1
CCCC(=O)Nc1nnc(SCC)s1	none
CCOc1ccc([N+](=O)[O-])cc1CNC1CCCCCCC1	GPR7 antag 54.0 | GPR7 antag conf 38.2 | MCHR1 antag inactive
CCOC(=O)[C@]12CCCC=C1N(Cc1cccc3ccccc13)C(=O)[C@H](CC(=O)NCc1cccs1)C2	none (no result: DAGLB inh, GPR7 antag)
O=C(c1cc(-c2cccnc2)nc2ccccc12)N1CCCc2ccccc21	GPR7 antag 23.7 | GPR7 antag conf inactive | MCHR1 antag 22.7
C=CCN(c1ccccc1)S(=O)(=O)c1cccc(C(=O)NCC(c2ccccc2OC)N2CCCC2)c1 (centres undefined)	none (no result: GPR7 antag)
CCCC[C@@H]1CNCCN1CCc1cc(C(F)(F)F)cc(C(F)(F)F)c1	none (no result: GPR7 antag)
COCCCNC(=O)C[C@H]1C[C@@]2(C(=O)OC)C(=C[C@H](C(C)(C)C)O[C@@H]2C)N(CCC2=CCCCC2)C1=O	none (no result: DAGLB inh, MPTP inh, GPR7 antag)
CCOc1ccc(NC2=C(Cl)C(=O)N(Cc3ccccc3)C2=O)cc1	GPR7 antag 74 | GPR7 antag conf 99 | MCHR1 antag 64
CC1CCc2nc3ccccc3c(C(=O)OCC(=O)NC3CCS(=O)(=O)C3)c2C1 (centres undefined)	none
CN(C)S(=O)(=O)c1ccc(N2CCCC2)c(C(=O)NC(c2ccccc2)c2ccccc2)c1	GPR7 antag 25 | GPR7 antag conf 32 | MCHR1 antag 22
